Measured values: ChEMBL document CHEMBL1817640, “Synthesis, trypanocidal activity and molecular modeling studies of 2-alkylaminomethylquinoline derivatives” (Eur J Med Chem, 2011)
Calls of active or inactive are those of the source. No cut-off for these calls is given here.

Experiments:
[1] = Cytotoxicity against african green monkey COS7 cells after 24 hrs by MTT assay; format: cell-based; details: chlorocebus aethiops, COS-7 cells
Trypanosoma cruzi [2] = assay: Trypanocidal activity against intracellular amastigotes form of Trypanosoma cruzi expressing beta-galactosidase infected in mouse J774 cells on day 7; format: functional, organism-based; details: J774, 168 h
Summary of the method: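 Host cells infected with β-galactosidase-expressing trypomastigotes at a 10:1 parasite:cell ratio. After 24 h, washed twice with PBS, then compound added at 0.5–100 in phenol-red-free complete RPMI, duplicates. Uninfected and infected controls included. Developed with CPRG (100 final) plus 1% Nonidet P-40 for 4–6 h at 37 °C, read at A570. % inhibition relative to untreated infected cells; IC50 estimated.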

Trypanosoma cruzi [3] = assay: Trypanocidal activity against epimastigote form of Trypanosoma cruzi assessed as [3H]thymidine uptake after 72 hrs by liquid scintillation counter; format: functional, organism-based
Summary of the method: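 RA-strain epimastigotes grown in biphasic medium at 26 °C, adjusted to 1.5 × 10⁶/mL. Cultured 72 h with compound at 100, 50, 10, 5, 1 and 0.5 (final). Benznidazole 5–20 as positive control. Growth measured by [³H]thymidine uptake. % inhibition = 100 − (cpm treated/cpm untreated × 100); IC50 estimated from this.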

[4] = Selectivity index, ratio of CC50 for african green monkey COS7 cells to IC50 for intracellular amastigotes form of Trypanosoma cruzi; format: functional, COS-7
Summary of the method: (§1)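 SI = CC50 divided by the IC50 against trypomastigotes or amastigotes, respectively.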

[5] = Selectivity index, ratio of CC50 for african green monkey COS7 cells to IC50 for bloodstream trypomastigote form of Trypanosoma cruzi; format: functional, COS-7; summary of the method: as §1
Trypanosoma cruzi [6] = assay: Trypanocidal activity against bloodstream trypomastigote form of Trypanosoma cruzi after 24 hrs; format: functional, organism-based
Summary of the method: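 Trypomastigotes were taken by cardiac puncture from infected CF1 mice at peak parasitemia (day 15). Blood was diluted in complete RPMI to 1.5 × 10⁶ parasites/mL and seeded in duplicate with compound at 0.5–100 final concentration; benznidazole served as control drug. After 24 h incubation at 4 °C, surviving parasites were counted in a Neubauer chamber.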

Trypanosoma cruzi [7] = assay: Antitrypanosomal activity against bloodstream trypomastigote form of Trypanosoma cruzi RA infected in C3H/HeN mouse assessed as reduction in parasites at 1 mg/kg administered 5 days after infection for 10 consecutive days relative to untreated control; format: functional
Trypanosoma cruzi [8] = assay: Antitrypanosomal activity against bloodstream trypomastigote form of Trypanosoma cruzi RA infected in C3H/HeN mouse assessed as decrease in parasitemia at 1 mg/kg administered 5 days after infection for 10 consecutive days measured on day 14 relative to untreated control; format: functional, organism-based; set-up: dose 1 mg/kg

Compound | CC50 at 24 h [1] [µM] | IC50 (Trypanosoma cruzi [2]) [µM] | IC50 (Trypanosoma cruzi [3]) [µM] | Ratio CC50/IC50 [4] | Ratio CC50/IC50 [5] | IC50 (Trypanosoma cruzi [6]) [µM] | fold change (FC) (Trypanosoma cruzi [7]) | Activity (Trypanosoma cruzi [8])
CCOC(=O)c1c(CN2CCN(C)CC2)nc2ccc(Cl)cc2c1-c1ccccc1 | 35.9 | 10.4 | 11.8 | 3.5 | 5.6 | 6.4 |  | 
CCOC(=O)c1c(CN2CCCCC2)nc2ccc(Cl)cc2c1-c1ccccc1 | 311 | 37.9 | 8.2 | 8.2 | 6.05 | 51.3 |  | 
CCOC(=O)c1c(CN(CC)CC)nc2ccc(Cl)cc2c1-c1ccccc1 | 480 | 33 | 11.6 | 14.5 | 11.3 | 42.6 |  | 
CCOC(=O)c1c(CN2CCOCC2)nc2ccc(Cl)cc2c1-c1ccccc1 |  |  | 85.3 |  |  |  |  | 
CC(C)NCc1nc2ccc(Cl)cc2c(-c2ccccc2)c1C(=O)O |  |  | 89.6 |  |  |  |  | 
CCOC(=O)c1c(CN2CCCC2)nc2ccc(Cl)cc2c1-c1ccccc1 | 490 | 40.3 | 10 | 12.1 | 7.8 | 62.4 |  | 
CC(=O)NCCCCCCNCc1nc2ccc(Cl)cc2c(-c2ccccc2)c1C(=O)O | 771 | 12.8 | 3.4 | 60.2 | 248.7 | 3.1 | 3 | Active
CC(O)CNCc1nc2ccc(Cl)cc2c(-c2ccccc2)c1C(=O)O (stereo not drawn) |  |  | 50.4 |  |  |  |  | 
O=C(Cn1ccnc1[N+](=O)[O-])NCc1ccccc1 [BENZNIDAZOLE] | 706 | 3.6 | 5.8 | 196.1 | 20.7 | 34.1 |  | 
CCOC(=O)c1c(CN(C)Cc2ccccc2)nc2ccc(Cl)cc2c1-c1ccccc1 | 315 | 61 | 9.7 | 5.2 | 2.5 | 128 |  | 
CCOC(=O)c1c(CCl)nc2ccc(Cl)cc2c1-c1ccccc1 |  |  | 31.4 |  |  |  |  | 
